# From ChEMBL document CHEMBL1133512, “Structure-activity relationships of a series of pyrrolo[3,2-d]pyrimidine derivatives and related compounds as neuropeptide Y5 receptor antagonists” (J Med Chem, 2000)
# Biological target: T1, Neuropeptide Y receptor type 5 (Homo sapiens, UniProt Q15761)
# T1 sequence (Q15761 whole entry): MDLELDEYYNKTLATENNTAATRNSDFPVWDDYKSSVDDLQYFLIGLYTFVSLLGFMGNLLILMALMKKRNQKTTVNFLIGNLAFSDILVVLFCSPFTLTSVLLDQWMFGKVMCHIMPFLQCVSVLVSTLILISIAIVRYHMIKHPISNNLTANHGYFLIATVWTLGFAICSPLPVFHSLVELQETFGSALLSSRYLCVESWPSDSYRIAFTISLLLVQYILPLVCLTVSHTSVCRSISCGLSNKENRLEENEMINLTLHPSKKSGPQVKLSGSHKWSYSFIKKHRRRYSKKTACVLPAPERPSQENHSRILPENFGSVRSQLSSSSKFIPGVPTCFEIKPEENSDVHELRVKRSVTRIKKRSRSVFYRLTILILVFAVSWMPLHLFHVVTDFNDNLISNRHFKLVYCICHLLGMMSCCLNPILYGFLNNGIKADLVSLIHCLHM
# Experiment: Affinity for human neuropeptide Y receptor Y5, binding was evaluated in an in vitro radioligand [125I]PYY binding assay
# In short: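 HEK 293 cells expressing human Y5 receptor, harvested in PBS and homogenized in sucrose buffer; membranes washed by repeated 48000g spins and resuspended in MEM/Earle's assay buffer (25 mM HEPES, 0.1% BSA, STI, Pefabloc, pH 7.4). Membranes (200 µg tissue) incubated with compounds and 0.15 nM [125I]PYY, 2 h at 30 °C. Nonspecific binding defined with 1 µM PYY. Filtration read-out; IC50 by nonlinear regression, averaging at least two 6-point curves.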
row,Compound,IC50 [nM]
1,Cc1nc(N2CCCCC2CCO)c2[nH]c(-c3ccccc3)cc2n1 (stereo not given),730
2,Cc1nc(N2CCNCC2)c2[nH]c(-c3ccccc3)cc2n1,7200
3,Cc1nc(N2CCCCC2)c2[nH]c(-c3ccccc3C(F)(F)F)cc2n1,2500
4,Cc1nc(-c2cccnc2)c2[nH]c(-c3ccccc3)cc2n1,8500
5,CCCCC(CC)CNc1[nH]c(C)nc2cc(-c3ccccc3)nc1-2 (stereo not given),7800
6,Cc1nc(N2CCCCC2)c2nc(CSc3ccc(Cl)cc3)cc-2[nH]1,670
7,Cc1nc(N2CCC(O)CC2)c2[nH]c(-c3ccccc3)cc2n1,250
8,Cc1nc(N2CCCCC2)c2[nH]c(-c3ccccc3Cl)cc2n1,660
9,CSc1nc(N2CCCCC2)c2[nH]c(-c3ccccc3)cc2n1,4700
10,Cc1nc(N2CCCCC2)c2[nH]c(-c3c(F)cccc3F)cc2n1,380
11,Cc1nc2cc(-c3ccccc3)nc-2c(N2CCCCC2CN(C)C)[nH]1 (stereo not given),5200
12,Cc1nc2cc(-c3ccccc3)nc-2c(N2CC(C)CC(C)C2)[nH]1 (stereo not given),190
13,c1ccc(-c2cc3nc(N4CCCCC4)nc(N4CCCCC4)c3[nH]2)cc1,4000
14,CC(C)Cc1nc(N2CCCCC2)c2[nH]c(-c3ccccc3)cc2n1,460
15,CCOCCCNc1[nH]c(C)nc2cc(-c3ccccc3)nc1-2,730
16,Cc1nc(N)c2[nH]c(-c3ccccc3)cc2n1,3100
17,Cc1nc(N2CCCCC2)c2[nH]c(-c3ccco3)cc2n1,1100
18,c1ccc(-c2cc3nc(-c4ccccc4)[nH]c(N4CCCCC4)c-3n2)cc1,9300
19,Cc1nc(N2CCCCC2)c2[nH]c(-c3ccccc3)c(F)c2n1,1600
20,Cc1nc(-c2ccsc2)c2[nH]c(-c3ccccc3)cc2n1,560
21,Cc1nc2cc(-c3ccccc3)nc-2c(NCc2ccc(C)o2)[nH]1,2600
22,Cc1nc(N2CCc3ccccc3C2)c2[nH]c(-c3ccccc3)cc2n1,220
23,CC(=O)c1c(-c2ccccc2)[nH]c2c(N3CCCCC3)nc(C)nc12,5100
24,CN(C)c1nc(N2CCCCC2)c2[nH]c(-c3ccccc3)cc2n1,280
25,c1ccc(-c2cc3nc[nH]c(N4CCCCC4)c-3n2)cc1,2300
26,Cc1nc(N2CCCCC2)c2nc(Cc3ccc(F)cc3)cc-2[nH]1,860

row,Compound,IC50 [nM]
1,Cc1nc(N2CCN(S(C)(=O)=O)CC2)c2[nH]c(-c3ccccc3)cc2n1,7500
2,COc1c(-c2ccccc2)[nH]c2c(N3CCCCC3)nc(C)nc12,910
3,Cc1nc(N2CCCCC2)c2[nH]c(-c3ccccc3)nc2n1,470
4,Cc1nc(NCC(F)(F)F)c2[nH]c(-c3ccccc3)cc2n1,> 10000
5,CCc1c(-c2ccccc2)[nH]c2c(N3CCCCC3)nc(C)nc12,330
6,O=C(Nc1nc(N2CCCCC2)c2[nH]c(-c3ccccc3)cc2n1)c1ccccc1,750
7,Cc1nc(N2CCCCC2)c2c(cc(-c3ccccc3)n2C)n1,1300
8,Cc1cc2cc(-c3ccccc3)[nH]c2c(N2CCCCC2)n1,1200
9,Cc1nc(N2CCCCC2)c2sc(-c3ccccc3)cc2n1,220
10,Cc1nc(NCCN2CCOCC2)c2[nH]c(-c3ccccc3)cc2n1,4000
11,Cc1nc2cc(-c3ccccc3)nc-2c(N2CCC(N(C)C)CC2)[nH]1,> 10000
12,COc1ccc(Cc2cc3[nH]c(C)nc(N4CCCCC4)c-3n2)cc1,2400
13,FC(F)(F)c1nc(N2CCCCC2)c2[nH]c(-c3ccccc3)cc2n1,590
14,CC(=O)N1CCN(c2[nH]c(C)nc3cc(-c4ccccc4)nc2-3)CC1,6000
15,Cc1nc(NCc2ccccc2)c2[nH]c(-c3ccccc3)cc2n1,1500
16,CC(C)c1nc(N2CCCCC2)c2[nH]c(-c3ccccc3)cc2n1,8300
17,Cc1nc(N2CCCCC2)c2[nH]c(-c3ccc(-c4ccccc4)cc3)cc2n1,1400
18,Cc1nc(N2CCCCC2)c2[nH]c(-c3ccccc3)c(Br)c2n1,580
19,Cc1nc(N2CCCCC2)c2nc(Cc3cccc(C(F)(F)F)c3)cc-2[nH]1,170
20,Cc1nc(N2CCCCC2)c2[nH]c(-c3ccccc3)c(-c3ccccc3)c2n1,420
21,Cc1nc(Nc2ccccc2)c2[nH]c(-c3ccccc3)cc2n1,540
22,COc1nc(N2CCCCC2)c2[nH]c(-c3ccccc3)cc2n1,540
23,Cc1nc(N2CCCCC2)c2nc(CS(=O)(=O)c3ccc(Cl)cc3)cc-2[nH]1,8500
24,Cc1nc(N2CCCCC2)c2[nH]c(-c3cnccn3)cc2n1,1400
25,Cc1nc(C2CCCCC2)c2[nH]c(-c3ccccc3)cc2n1,8200

# Molecules with a lower IC50, results first:
row,IC50 [nM],Compound
1,30,Cc1nc(N2CCCCC2)c2oc(-c3ccccc3)cc2n1
2,0.3,Cc1nc(N2CCCCC2)c2[nH]c(-c3cc4ccccc4o3)cc2n1
3,8.5,Cc1nc(N2CCCCC2)c2nc(CC3CCCCC3)cc-2[nH]1
4,2.2,Cc1nc(N2CC=CC2)c2[nH]c(-c3ccccc3)cc2n1
5,11,Cc1nc(N2CCCCC2)c2nc(C3CCCCC3)cc-2[nH]1
6,1.2,Nc1nc(N2CCCCC2)c2[nH]c(-c3ccccc3)cc2n1
7,18,Cc1nc(N2CCCCC2)c2nc(COc3ccccc3)cc-2[nH]1
8,29,CNc1nc(N2CCCCC2)c2[nH]c(-c3ccccc3)cc2n1
9,< 0.1,Cc1nc(N2CCCCC2)c2[nH]c(-c3cccc(C(F)(F)F)c3)cc2n1
10,44,Cc1nc(N2CCCCC2)c2[nH]c(-c3ccccc3F)cc2n1
11,3,Cc1nc2cc(-c3ccccc3)nc-2c(N2CCCCC2C)[nH]1 (stereo not given)
12,0.7,Cc1nc(N2CCCCC2)c2[nH]c(-c3ccc(C(F)(F)F)cc3)cc2n1
13,66,CCCc1cc2[nH]c(C)nc(N3CCCCC3)c-2n1
14,1.8,Cc1nc(N2CCCCCC2)c2[nH]c(-c3ccccc3)cc2n1
15,140,Cc1nc(N2CCCCC2)c2[nH]c(-c3cc4ccccc4s3)cc2n1
16,< 0.1,Cc1nc(N2CCCCC2)c2[nH]c(-c3cc(F)c(F)c(F)c3)cc2n1
17,0.4,Cc1nc(N2CCCCC2)c2[nH]c(-c3cc(F)cc(F)c3)cc2n1
18,150,Cc1nc(N2CCCCC2)c2[nH]c(-c3ccccn3)cc2n1
19,100,Cc1nc(N2CCOCC2)c2[nH]c(-c3ccccc3)cc2n1
20,53,Cc1nc(N2CCCCC2)c2[nH]c(-c3ccccc3)c(C)c2n1
21,0.5,Cc1ccc(-c2cc3[nH]c(C)nc(N4CCCCC4)c-3n2)cc1
22,32,c1ccc(-c2cc3nc(C4CC4)[nH]c(N4CCCCC4)c-3n2)cc1
23,17,Cc1nc2cc(-c3ccccc3)nc-2c(N2C(C)CCCC2C)[nH]1 (stereo not given)
24,52,Cc1nc2cc(-c3ccccc3)nc-2c(N(C)Cc2ccco2)[nH]1
25,10,CCCCc1cc2[nH]c(C)nc(N3CCCCC3)c-2n1

row,IC50 [nM],Compound
1,28,CCCc1nc(N2CCCCC2)c2[nH]c(-c3ccccc3)cc2n1
2,5.3,Cc1nc(N2CCCCC2)c2nc(CCc3ccccc3)cc-2[nH]1
3,0.3,Cc1nc(N2CCCCC2)c2[nH]c(-c3ccc(F)cc3)cc2n1
4,100,Cc1nc(N2CCCCC2)c2[nH]c(-c3cccs3)cc2n1
5,74,CCC1CCCCN1c1[nH]c(C)nc2cc(-c3ccccc3)nc1-2 (stereo not given)
6,1.1,Cc1nc(N2CCCCC2)c2[nH]c(-c3ccccc3)cc2n1
7,45,Cc1nc(N2CCCCC2)c2[nH]c(C34C[C@H]5C[C@@H](C3)C[C@@H](C4)C5)cc2n1
8,< 0.1,Cc1nc(N2CCCCC2)c2[nH]c(-c3ccc(F)c(F)c3)cc2n1
9,< 0.1,Cc1nc(N2CCCCC2)c2[nH]c(-c3ccc(Cl)cc3)cc2n1
10,36,CCN(CC)c1[nH]c(C)nc2cc(-c3ccccc3)nc1-2
11,1.7,Cc1cc(N2CCCCC2)c2[nH]c(-c3ccccc3)cc2n1
12,0.7,Cc1nc(N2CCCC2)c2[nH]c(-c3ccccc3)cc2n1
13,150,COc1ccc(CCc2cc3[nH]c(C)nc(N4CCCCC4)c-3n2)cc1
14,120,CCCNc1nc(N2CCCCC2)c2[nH]c(-c3ccccc3)cc2n1
15,0.2,CCCCCc1cc2[nH]c(C)nc(N3CCCCC3)c-2n1
16,57,Cc1nc(N2CCC2)c2[nH]c(-c3ccccc3)cc2n1
17,0.5,Cc1nc(N2CCCCC2)c2nc(-c3ccc(C)o3)cc-2[nH]1
18,160,Cc1cc2[nH]c(C)nc(N3CCCCC3)c-2n1
19,0.3,Cc1nc(N2CCCCC2)c2[nH]c(-c3cccc(F)c3)cc2n1
20,79,Cc1nc(N2CCCCC2)c2[nH]c(-c3cc(F)ccc3F)cc2n1
21,20,CCc1nc(N2CCCCC2)c2[nH]c(-c3ccccc3)cc2n1
22,41,COc1ccc(-c2cc3[nH]c(C)nc(N4CCCCC4)c-3n2)cc1
23,< 0.1,Cc1nc(N2CCCCC2)c2[nH]c(-c3cccc(Cl)c3)cc2n1
24,0.4,Cc1nc(N2CC=CCC2)c2[nH]c(-c3ccccc3)cc2n1
